# Assay results taken from the RNAGym collection of RNA variant scans (doi:10.1126/science.aae0568).
# Variants at the floor of the assay were thinned out.
# B1: tRNA (parent)
# chain: GUUCCGUUGGCGUAAUGGUAACGCGUCUCCCUCCUAAGGAGAAGACUGCGGGUUCGAGUCCCGUACGGAACG
# Variants of: B1
# Assay: yeast fitness relative to wild type (ratio to wild type); higher = fitter; tRNA-Arg(CCU), competitive growth, 37 C, YPD
# Outline: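 Variants of the tRNA-Arg(CCU) gene were chemically synthesised with a 3% per-site mutation rate across 69 sites and placed at the native genomic locus in Saccharomyces cerevisiae. Six parallel replicates of the pooled strains were competed in YPD at 37°C for 24 hours, and gene amplicons from the start and end populations were read by 100-nucleotide paired-end sequencing. Darwinian fitness relative to wild type was derived from changes in genotype frequencies. Genotypes required ≥ 100 starting reads, and estimates < 0.5 were set to 0.5.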
row,Variant,yeast fitness
1,GUUCCGUUGGCGUAAUGGUAACGAGUCUCCCUCCUAAGGAGAAGACUGCGGGUUGGAGUCCCGUACGGAACG,0.545
2,GUUCCGUUGGCGUAAUGGUAACGAGUCUCCCCUCUAAGGAGAAGACUGCGGGUCCGAGUCCCGUACGGAACG,0.602
3,GUUCCGUUGGCGUAAUGGUAACGAGUCUCCCUUCUAAGGAGAAGACUGCGGGUUCGUGGCCCGUACGGAACG,≤ 0.5
4,GUUCCGUUGGCGUAAUGGUAACGAGUCUCCCUCCUAAGGAGAAGAUUGCGGGUUCGAGUCCCGUACGGAACG,1.1
5,GUUCCGUUGGCGUAAUGGUAACGAGUCUCCCUCCUAAGGAGAAGAAUGCGGGUUCGAGUCCCGUACGGAACG,1.01
6,GUUCCGUUGGCGUAAUGGUAACGAGGCUCCCUCCUAAGGAGACGACUGCGGGUUCGAGUCCCGUACGGAACG,0.516
7,GUUCCGUUGGCGUAAUGGUAACGAGUCUCCCUCCUAAGGAGAAGACUGUGGGUUCGAGUCCUGUACGGAACG,0.654
8,GUUCCGUUGGCGUAAUGGUAACGAGUCUCCCUCCUAAGGAGAAGACUCCGGGUUCGAGUCCCGUACCGAACG,≤ 0.5
9,GUUCCGUUGGCGUAAUGGUAACGAGGCUCCCUCCUAAGGAGAAGACUGCGGGUUCGAGUCCCGUACGGAACG,0.655
10,GUUCCGUUGGCGUAAUGGUAACGAGACUCCCUCCUAAGGAGAUGACUGCGGGUUAGAGUCCCGUAUGGAACG,≤ 0.5
11,GUUCCGUUGGCGUAAUGGUAACGAGUCUCCCUCUUAAGGCGAAGACUGCGGGUUCGAGUCCCGUACGCAACG,≤ 0.5
12,GUUCCGUUGGCGUAAUGGUAACGAGUCUCCCUCCUAAGGAGAAGAGUGCGGGUUCGAGCCCUGUACGGAACG,≤ 0.5
13,GUUCCGUUGGCGUAAUGGUAACGAGUCUCCCUCCUAAGGAGAAGAGUGCGGGUUCGAGCCCGGUACGGAACG,0.617
14,GUUCCGUUGGCGUAAUGGUAACGAGUCUCCCUCCUAAGGAGAAGACUGCGGGUUCGAGUCCGGUACGGAACG,0.706
15,GUUCCGUUGGCGUAAUGGUAACGAGUCUCCCUCCUAAGGAGAAGACUGCGGGUUCGAGUCCUGUACGGAACG,0.724
16,GUUCCGUUGGCGUAAUGGUAACGAGUCUCCCUCCUAAGGACAAGACUACGGGUUCGAGUCCCGUACGGAACG,0.625
17,GUUCCGUUGGCGUAAUGGUAACGAGUCUCCCUCCUAAGGAGAAGACUGGGGGUUCGAGUCCCGUACGGCACG,≤ 0.5
18,GUUCCGUUGGCGUAAUGGUAACGAGUCUCCCUCUUAAGGAGAAGACUGCGGAUUCGAGUCCCGUACGGAACG,≤ 0.5
19,GUUCCGUUGGCGUAAUGGUAACGAGUCUCCCUCCUAAGGAGAAGACUGUGGGUUCGAGGCCUGUACGGAGCG,≤ 0.5
20,GUUCCGUUGGCGUAAUGGUAACGAGUCUCCCUCCUAAGAAGAAGACUGCGGGUUCGAGUACCGUACGGAACG,≤ 0.5
21,GUUCCGUUGGCGUAAUGGUAACGAGUCUCCCUCCUAAGGAGAAGACUGCGAGUUCGAGUCCCGUAUGGAACG,≤ 0.5
22,GUUCCGUUGGCGUAAUGGUAACGAGUCUCCCUCCUAAGGAGAAGACUGCGGGUUCGAGUCCCGGACGGAACG,0.68
23,GUUCCGUUGGCGUAAUGGUAACGAGUCUCCCUCCUAAGGAGAAGACUGCGGGUUCGAGUCCCGAACGGAACG,0.622
24,GUUCCGUUGGCGUAAUGGUAACGAGUCUCCCGCCUUAGGAGAAGACUGCGGGUUCGCGUCCCGUACGGAACG,≤ 0.5
25,GUUCCGUUGGCGUAAUGGUAACGAGUCUCCCUCCUAAGGAGAAGACUGAGGGUUCGAGUCGCGUACGGAACG,≤ 0.5

row,Variant,yeast fitness
1,GUUCCGUUGGCGUAAUGGUAACGAGUCUCCCUCCUAAGCAGGAGACUGCGGGUUCGAGUCCCGUACGGAACG,≤ 0.5
2,GUUCCGUUGGCGUAAUGGUAACGAGUCUCCCUCCUAAGGAGAAGACUGAGGGUUCGAGUCCCGUACGGAACG,0.577
3,GUUCCGUUGGCGUAAUGGUAACGAGUCUCCCUCCUAAGGAGAAGACUGCGGGUACGAGUCCCGUACGGAACG,0.634
4,GUUCCGUUGGCGUAAUGGUAACGAGUCUCCCUCCUAAGGAGAAGACUGCGGGUUCGAGGCCUGUACGGAGCG,0.54
5,GUUCCGUUGGCGUAAUGGUAACGAAUCUCCCUCCUAAGGAGAAGACCGCGGGUUCGAGUCCCGUACGGAACG,≤ 0.5
6,GUUCCGUUGGCGUAAUGGUAACGAGUCCCCCUCCUAAGGAGAAGACUGCGGGUUCGAGUCCCGCAUGGAACG,≤ 0.5
7,GUUCCGUUGGCGUAAUGGUAACGAGUCUCCCUCCUAAGGAGAAGACUGCAGGUUCGAGUCCCGUAUGGAACG,0.5
8,GUUCCGUUGGCGUAAUGGUAACGAAUCUCCCUCCUAAGGAGAAGACCGCGGCUUCGAGUCCCGUACGGAACG,≤ 0.5
9,GUUCCGUUGGCGUAAUGGUAACGAGUCUCCCCCCUAAGGAGAAGACUGCGGGUUCGAGUCCCGUACGGAACG,0.612
10,GUUCCGUUGGCGUAAUGGUAACGAGUCUCCCUGUUAAGGAGAAGACUGCGGGUUCGACUCCCGUACGGAACG,0.551
11,GUUCCGUUGGCGUAAUGGUAACGAGUCUCCCUCCUAAGGAGAAGACUGAGGGUUCCAGUCCCGUACGCAACG,≤ 0.5
12,GUUCCGUUGGCGUAAUGGUAACGAGUCUCCCUCCUAAGGAGAAGACUGCGGGUUCGAAUCCCGUACGGAGCG,0.574
13,GUUCCGUUGGCGUAAUGGUAACGAGUCUCCCUCCUAAGCAGAAGACUGCGGGUUCGAGUCCCGUACGGAACG,0.705
14,GUUCCGUUGGCGUAAUGGUAACGAGUCUCCCUCCUAACGAGAAGACUACGGGUUCGAGUCCCGUACGGAACG,≤ 0.5
15,GUUCCGUUGGCGUAAUGGUAACGAGUCUCCCUCCUAACGAGAAGACUCCGGGUUCGAGUCCCGUACGGAACG,≤ 0.5
16,GUUCCGUUGGCGUAAUGGUAACGAGUCUCCCCCCUAAGGAGAAGACUGCGGGUUAGAGUUCCGUACGGAACG,0.698
17,GUUCCGUUGGCGUAAUGGUAACGAGUCUCCCUCCUAAGGAGAAGACUGCGGGUUCGAGUCCGGUACGGAUCG,0.562
18,GUUCCGUUGGCGUAAUGGUAACGAGUCUCCCUCCUAAGGAGAAGACUGCGGGUUCCAGUCCCGUACGGAACG,0.626
19,GUUCCGUUGGCGUAAUGGUAACGAGUCUCCCUACUAAGGAGAAGACUGCGCGUUCGAGUCCUGUACGGAACG,≤ 0.5
20,GUUCCGUUGGCGUAAUGGUAACGAGUCUCCCUCCUAAGGAGAAGAAUGCGGGUUCGAGUCCCAUACGGAACG,0.793
21,GUUCCGUUGGCGUAAUGGUAACGAGUCUCCCGCCUAGGGAGAAGACUGCGGGUUCGAGUCCCGUACGGAACG,≤ 0.5
22,GUUCCGUUGGCGUAAUGGUAACGAGUCUCCCCCCUAAGGAGAAGACUGCGGGUUCGAGUCGCGUACGGAACG,≤ 0.5
23,GUUCCGUUGGCGUAAUGGUAACGAGUCUCCCUCCUAAGGAGAAGACUGCGGGUUCGAAUCCCGUACGGAACG,0.859
24,GUUCCGUUGGCGUAAUGGUAACGAGUCUCCCUCCUAAGGAGAAGACUGCGGGUUCGAGUCCCGUAUGGAACG,0.691
25,GUUCCGUUGGCGUAAUGGUAACGAGUCUCCCUUAUAAGGAGAUGAGUGCGGGUUCGAGUCCCGUACGGAACG,≤ 0.5

row,Variant,yeast fitness
1,GUUCCGUUGGCGUAAUGGUAACGAGUCUCCCUCCUAAGGAGAAGACUGCGGGUUCGAGUCCCGGACGGACCG,≤ 0.5
2,GUUCCGUUGGCGUAAUGGUAACGAGUCUCCCUCCUAAGGAGAAGACUGCGCCUUCGAGUCCCGUACGGAACG,≤ 0.5
3,GUUCCGUUGGCGUAAUGGUAACGAGUCUCCCUCCUAAGCAGAAGACUGCGGGUUCGAGUCCCGUACGGACCG,0.601
4,GUUCCGUUGGCGUAAUGGUAACGAGUCUCCCUCCGAAGGAGAAGAUUGCGGGUUCGAGUCCCGUACGAAACG,≤ 0.5
5,GUUCCGUUGGCGUAAUGGUAACGAGUCUCCCUCCUAAGGAGAACACUGCGGGUUCGAGACCCGUACGGAACG,≤ 0.5
6,GUUCCGUUGGCGUAAUGGUAACGAGUCCCCCUCCUAAGGAGAAGACUGCGGGUUCAAGUCCCGUACGGAACG,≤ 0.5
7,GUUCCGUUGGCGUAAUGGUAACGAGUCUCCCUCCUAAAGAGAAGACAGCGGGUUGGAGUCUCGUACGGAACG,≤ 0.5
8,GUUCCGUUGGCGUAAUGGUAACGAGUCUCCCUCCUAAGGAGAAGACUGCGGGCUCGAGUCCCGUACGGAACG,0.598
9,GUUCCGUUGGCGUAAUGGUAACGAGUCUCCCUCCUAAGGAGAAGACAGCGGGUUCGAGUCCCGUACGGAACG,0.619
10,GUUCCGUUGGCGUAAUGGUAACGAGUCUCCCUCCUAAGGAGAAGACUGCGGGUUCGACUCCUGUACGGAACG,≤ 0.5
11,GUUCCGUUGGCGUAAUGGUAACGAGUCUCCCUCCUAAGGAAAAGACUGCGGGUUCGAGUCCCGUACGGAACG,0.738
12,GUUCCGUUGGCGUAAUGGUAACGAGUCUCCCUCCUAAGCAGAAGACUGCGGGUUCGUGUCCCGUACGGACCG,≤ 0.5
13,GUUCCGUUGGCGUAAUGGUAACGAGUCUCCCUCCUAAGGAGAAGACUGCGGGUUCGAGUCCCAAACGGAACG,≤ 0.5
14,GUUCCGUUGGCGUAAUGGUAACGAGUCUCCCUCCUAAGGAGAAGACAGCGGGUUCGAGUCCCGUACGGAUCG,≤ 0.5
15,GUUCCGUUGGCGUAAUGGUAACGAGUCUCCCUCUUAAGGAAAAGACUGCGGGUUCGAGUCCCGUACGGAACG,≤ 0.5
16,GUUCCGUUGGCGUAAUGGUAACGAGUCCCCCUCCUAAGGAGAAGACUGCGGGUUCGUGUCCCGUACGGAACG,≤ 0.5
17,GUUCCGUUGGCGUAAUGGUAACGAGUCUCCCUCCUAAGGAGAAGACUGCGGGUUCGAGGCCCGUAUGGACCG,0.529
18,GUUCCGUUGGCGUAAUGGUAACGAGUCUCCCUCCGAAGGAGAAGACUGCGGGUUCGAGUCCCGUCCGGAACG,≤ 0.5
19,GUUCCGUUGGCGUAAUGGUAACGAGUCUCCCUCCUAAGGAGAAGAAUGCGGGUUCGAGUCCCGUACGGACCG,0.851
20,GUUCCGUUGGCGUAAUGGUAACGAGGCUCCCUCCUAAGGAGACGACUGCGGGUUCGAGUCCGAUAGGGAACG,0.514
21,GUUCCGUUGGCGUAAUGGUAACGAGUCUCCCUCCUAAGGAGAAGACUGCGGCUUCGCGUCCCGUACGGAACG,0.561
22,GUUCCGUUGGCGUAAUGGUAACGAGUCUCCCUGCUAAGGCGAAGACUGCGGGUUUGAGUCCCGUACAGAACG,≤ 0.5
23,GUUCCGUUGGCGUAAUGGUAACGAGUCUCCCUCCUAAGGAGAAGACUGCGGGUUCGAGUCCCAUACGGAACG,0.658
24,GUUCCGUUGGCGUAAUGGUAACGAGUCUCCCUCCUAAGGAGAAGACUGCGGGUUGGAGUACCGUACGGAACG,≤ 0.5
25,GUUCCGUUGGCGUAAUGGUAACGAGUCUCCCUCCUAAGGAGAAGACUGCGGGUUGGAGUGCCGUACGGAACG,0.528
